From ChEMBL document CHEMBL3856209, “Novel pyrazolopyridine derivatives as potential angiogenesis inhibitors: Synthesis, biological evaluation and transcriptome-based mechanistic analysis” (Eur J Med Chem, 2016)
The source made the active and inactive calls.

How the values were obtained:
HUVEC [1] = experiment: Effect on CCNB2 gene expression in serum-starved HUVEC after 6 hrs by microarray analysis relative to control; type: functional, Homo sapiens
Method in brief: (§1)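 Serum-starved confluent HUVEC treated with 2 μM compound or DMSO in 2.5% FBS for 6 h or 24 h; RNA hybridized to Illumina Human-HT12 arrays. Data background-corrected, vst-transformed and rsn-normalized. Differential probes called by moderated paired t-test (limma) at p < 0.05 and log2 fold change >|0.5| vs DMSO.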

HUVEC [2] = experiment: Effect on RNVU1-18 gene expression in serum-starved HUVEC after 6 hrs by microarray analysis relative to control; type: functional, Homo sapiens
Method in brief: (§2)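 Serum-starved confluent HUVEC (pooled from 3–5 donors, passage ≤4) were treated with 2 μM compound or vehicle in 2.5% FBS for 6 h or 24 h, and total RNA was isolated. Hybridization was on Illumina Human-HT12. Data were processed with bgAdjust, vst and rsn normalization. Changes versus DMSO were called by moderated paired t-test at p < 0.05 and |log2 fold change| > 0.5.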

HUVEC [3] = experiment: Effect on ITGA2 gene expression in serum-starved HUVEC after 6 hrs by microarray analysis relative to control; type: functional, Homo sapiens
Method in brief: (§3)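 Confluent, serum-starved HUVEC (pooled from 3–5 donors, passage ≤4) treated with 2 μM compound or vehicle with 2.5% FBS for 6 h or 24 h. Total RNA hybridized to Illumina Human-HT12 arrays. Data were background-corrected, vst-transformed and rsn-normalized. Hits called by moderated paired t-test versus DMSO-treated cells, p < 0.05 and log2 fold change >|0.5|.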

HUVEC [4] = experiment: Effect on ZAK gene expression in serum-starved HUVEC after 24 hrs by microarray analysis relative to control; type: functional, Homo sapiens
HUVEC [5] = experiment: Effect on HINT3 gene expression in serum-starved HUVEC after 24 hrs by microarray analysis relative to control; type: functional, Homo sapiens; method in brief: as §3
HUVEC [6] = experiment: Effect on GANAB gene expression in serum-starved HUVEC after 24 hrs by microarray analysis relative to control; type: functional, Homo sapiens; method in brief: as §3
HUVEC [7] = experiment: Effect on RNA18S5 gene expression in serum-starved HUVEC after 6 hrs by microarray analysis relative to control; type: functional, Homo sapiens
HUVEC [8] = experiment: Effect on ACSS2 gene expression in serum-starved HUVEC after 6 hrs by microarray analysis relative to control; type: functional, Homo sapiens; method in brief: as §1
HUVEC [9] = experiment: Effect on ANGPTL4 gene expression in serum-starved HUVEC after 6 hrs by microarray analysis relative to control; type: functional, Homo sapiens; method in brief: as §1
HUVEC [10] = experiment: Effect on ANTXR1 gene expression in serum-starved HUVEC after 6 hrs by microarray analysis relative to control; type: functional, Homo sapiens; method in brief: as §1
HUVEC [11] = experiment: Effect on CDK1 gene expression in serum-starved HUVEC after 6 hrs by microarray analysis relative to control; type: functional, Homo sapiens; method in brief: as §1
HUVEC [12] = experiment: Effect on CENPW gene expression in serum-starved HUVEC after 6 hrs by microarray analysis relative to control; type: functional, Homo sapiens; method in brief: as §1
HUVEC [13] = experiment: Effect on DBI gene expression in serum-starved HUVEC after 6 hrs by microarray analysis relative to control; type: functional, Homo sapiens
Method in brief: (§4)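 Serum-starved confluent HUVEC (primary, pooled from 3–5 donors, passage ≤4) treated with 2 μM test compound or DMSO vehicle (working dilutions ≤0.1% v/v) in presence of 2.5% FBS for 6 h or 24 h; total RNA hybridized to Illumina Human-HT12 arrays; background correction, vst, rsn normalization; moderated paired t-test versus DMSO, thresholds p < 0.05 and log2 fold change >|0.5|.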

HUVEC [14] = experiment: Effect on GINS2 gene expression in serum-starved HUVEC after 6 hrs by microarray analysis relative to control; type: functional, Homo sapiens; method in brief: as §3
HUVEC [15] = experiment: Effect on HLA-DRA gene expression in serum-starved HUVEC after 6 hrs by microarray analysis relative to control; type: functional, Homo sapiens
HUVEC [16] = experiment: Effect on LMNB2 gene expression in serum-starved HUVEC after 6 hrs by microarray analysis relative to control; type: functional, Homo sapiens; method in brief: as §2
HUVEC [17] = experiment: Effect on RACGAP1 gene expression in serum-starved HUVEC after 6 hrs by microarray analysis relative to control; type: functional, Homo sapiens
HUVEC [18] = experiment: Effect on TUBB4B gene expression in serum-starved HUVEC after 6 hrs by microarray analysis relative to control; type: functional, Homo sapiens
HUVEC [19] = experiment: Effect on YES1 gene expression in serum-starved HUVEC after 6 hrs by microarray analysis relative to control; type: functional, Homo sapiens
HUVEC [20] = experiment: Effect on ANGPT2 gene expression in serum-starved HUVEC after 24 hrs by microarray analysis relative to control; type: functional, Homo sapiens; method in brief: as §4
HUVEC [21] = experiment: Effect on CD34 gene expression in serum-starved HUVEC after 24 hrs by microarray analysis relative to control; type: functional, Homo sapiens
Method in brief: (§5)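 Confluent serum-starved HUVEC (primary, pooled from 3–5 donors, passage ≤4) treated with 2 μM compound or DMSO vehicle in 2.5% FBS for 6 h or 24 h. Total RNA hybridized to Illumina Human-HT12 arrays, background-corrected, vst-transformed and rsn-normalized. Differential expression versus DMSO by moderated paired t-test (p < 0.05, |log2 fold change| > 0.5).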

HUVEC [22] = experiment: Effect on CENPF gene expression in serum-starved HUVEC after 24 hrs by microarray analysis relative to control; type: functional, Homo sapiens; method in brief: as §4
HUVEC [23] = experiment: Effect on CMTM7 gene expression in serum-starved HUVEC after 24 hrs by microarray analysis relative to control; type: functional, Homo sapiens; method in brief: as §5
HUVEC [24] = experiment: Effect on COL4A3BP gene expression in serum-starved HUVEC after 24 hrs by microarray analysis relative to control; type: functional, Homo sapiens; method in brief: as §5
HUVEC [25] = experiment: Effect on GINS2 gene expression in serum-starved HUVEC after 24 hrs by microarray analysis relative to control; type: functional, Homo sapiens; method in brief: as §3
HUVEC [26] = experiment: Effect on MYO10 gene expression in serum-starved HUVEC after 24 hrs by microarray analysis relative to control; type: functional, Homo sapiens; method in brief: as §2
HUVEC [27] = experiment: Effect on PODXL gene expression in serum-starved HUVEC after 24 hrs by microarray analysis relative to control; type: functional, Homo sapiens; method in brief: as §2
HUVEC [28] = experiment: Effect on RDH11 gene expression in serum-starved HUVEC after 24 hrs by microarray analysis relative to control; type: functional, Homo sapiens
HUVEC [29] = experiment: Effect on RNA5S9 gene expression in serum-starved HUVEC after 24 hrs by microarray analysis relative to control; type: functional, Homo sapiens
HUVEC [30] = experiment: Effect on SCD gene expression in serum-starved HUVEC after 24 hrs by microarray analysis relative to control; type: functional, Homo sapiens
HUVEC [31] = experiment: Effect on SERPINB2 gene expression in serum-starved HUVEC after 24 hrs by microarray analysis relative to control; type: functional, Homo sapiens
HUVEC [32] = experiment: Effect on SMC4 gene expression in serum-starved HUVEC after 24 hrs by microarray analysis relative to control; type: functional, Homo sapiens
HUVEC [33] = experiment: Effect on SULT1C4 gene expression in serum-starved HUVEC after 24 hrs by microarray analysis relative to control; type: functional, Homo sapiens
[34] = Downregulation of UBE2C gene expression in serum-starved HUVEC at 2 uM after 24 hrs by qRT-PCR analysis; type: functional, cell-based; conditions: Homo sapiens
Method in brief: (§6)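 Serum-starved confluent HUVEC treated with 2 μM compound or vehicle in 2.5% FBS for 24 h. Total RNA isolated and qRT-PCR run in triplicate (95 °C 5 min; 40 cycles of 95 °C 5 s, 58 °C 20 s, 72 °C 5 s), normalized to RPS18S. Fold change vs control, n = 3.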

[35] = Downregulation of CCNB2 gene expression in serum-starved HUVEC at 2 uM after 24 hrs by qRT-PCR analysis; type: functional, cell-based; conditions: Homo sapiens; method in brief: as §6

COc1ccc(Cn2nc(-c3ccccc3)c3cc(Cl)nc(N4CCNCC4)c32)cc1
log2FC (HUVEC [1]): -0.1297
log2FC (HUVEC [2]): -0.6107
log2FC (HUVEC [3]): 0.5417
log2FC (HUVEC [4]): 0.0198

COc1ccc(Cn2nc(-c3ccccc3)c3cc(Nc4ccc(N5CCN(C)CC5)cc4)nc(N4CCNCC4)c32)cc1
log2FC (HUVEC [5]): 0.6699
log2FC (HUVEC [6]): -0.5222
log2FC (HUVEC [7]): -0.2889

COc1ccc(Cn2nc(-c3ccccc3)c3cc(Nc4ccc(N5CCN(C)CC5)cc4)nc(N4CCN(C)CC4)c32)cc1
fold change (FC) (HUVEC [8]): 0.2037
log2FC (HUVEC [9]): -0.3836
fold change (FC) (HUVEC [10]): 0.1452
log2FC (HUVEC [1]): -0.1003
log2FC (HUVEC [11]): -0.1173
log2FC (HUVEC [12]): -0.2667
fold change (FC) (HUVEC [13]): 0.0722
log2FC (HUVEC [14]): -0.1389
fold change (FC) (HUVEC [15]): 0.8911
fold change (FC) (HUVEC [16]): 0.1414
log2FC (HUVEC [17]): -0.171
log2FC (HUVEC [2]): -0.6156
fold change (FC) (HUVEC [18]): -0.206
log2FC (HUVEC [19]): 0.3231
fold change (FC) (HUVEC [20]): 0.5736
fold change (FC) (HUVEC [21]): 0.5547
fold change (FC) (HUVEC [22]): -0.7151
fold change (FC) (HUVEC [23]): 0.5435
fold change (FC) (HUVEC [24]): -0.1456
log2FC (HUVEC [25]): -0.5372
log2FC (HUVEC [26]): 0.507
log2FC (HUVEC [27]): 0.6696
log2FC (HUVEC [28]): 0.6682
log2FC (HUVEC [29]): 0.0013
log2FC (HUVEC [30]): 1.4341
log2FC (HUVEC [31]): -0.6601
log2FC (HUVEC [32]): -0.5117
log2FC (HUVEC [33]): 0.5208
Activity [34]: Active
Activity [35]: Active
